The results in this text go back to PubChem BioAssay AID704 (The Scripps Research Institute Molecular Screening Center, 2007).

Hit rate of the full screen: of about 97,000 compounds, about 770 (0.79%) were called active. For the sample, actives were picked, then their nearest neighbours and some compounds at random. Unmarked numbers belong to inactive results.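 The calls were made as follows: active = inhibition above the screen-wide mean plus 3 SD (cut at about 35% in these data); inactive = the rest.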

Protein Rev (Human immunodeficiency virus type 1 group M subtype B (isolate WMJ22)), sequence (P05866 whole entry, looked up): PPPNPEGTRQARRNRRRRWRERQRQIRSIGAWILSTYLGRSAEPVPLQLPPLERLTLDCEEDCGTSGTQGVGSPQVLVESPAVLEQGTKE

This experiment addresses Protein Rev (Human immunodeficiency virus type 1 group M subtype B (isolate WMJ22)) (UniProt P05866). The experiment in a line: HIV-1 Rev-RRE binding inhibitors, primary screen, biochemical, FRET, protein-RNA interaction (AID 704).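 Also: 0% = median DMSO wells and 100% = median Neomycin B control wells.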 The following applies: Rev peptide-RRE RNA binding, at 8 µM, active compounds read high. The gist of the method: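 Test system: Cy5-tagged RRE RNA duplex with fluorescein-tagged Rev peptide | Read-out: % inhibition of FRET ratio versus controls | Probe or stimulus: Labelled Rev peptide | Incubation: 5 min RNA-compound premix plus 15 min binding step, 25 °C | Technique: FRET fluorescence readout | Benchmarks: DMSO low control, neomycin B high control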
By inhibition is commonly meant the drop in the measured response relative to a control, in per cent. `COc1ccc(-n2nc(C(=O)NCC(=O)Nc3cccc(C)n3)c3ccccc3c2=O)cc1`: the inhibition was 6.83%.

On to `COc1ccc(CNC(=O)C2CCC(CNc3c(N4CCOCC4)c(=O)c3=O)CC2)cc1` (stereo not given), for which the inhibition was -0.22%.

With `CC(=O)Nc1ccc(S(=O)(=O)N2CCN(C(=O)c3ccccc3F)CC2)cc1`, the inhibition was 4.25%.

`CCN(CC)c1ccc(/C=N/Nc2nc(C)cc(=O)[nH]2)cc1`: the inhibition is 15.3%.

With `CCc1nnc(NC(=O)c2nc3nccc(C)n3n2)s1`, the inhibition was 12.3%.

Take `COc1nc(NC2CCCCC2)nc(N2CCCCCC2)n1`: the inhibition is 2.85%.

For `CCOC(=O)c1cnn(Cc2ccccc2Cl)c1N`, the inhibition is 3.78%.

Consider `CCCCCCCCOC1OC(CO)C(O)C(O)C1NC(C)=O` (stereo not given), for which the inhibition was -1.01%.

As for `O=c1oc2cc(O)ccc2cc1-c1ccc(F)cc1`, the inhibition was 10.2%.

Regarding `Cc1ccc(Sc2cc(N3CCOCC3)nc(-c3ccccc3)n2)cc1`, the inhibition was 12.8%.

Consider `CCOc1ccc2c(c1)C(c1ccc(C)cc1)=NNC(c1ccc(C)cc1)=N2`, for which the inhibition is -0.68%.

As for `CCOC(=O)C1=C(C)NC2=C(C(=O)CC(C)(C)C2)C1c1ccsc1` (stereo not given), the inhibition is 0.96%.

Regarding `CN(C)c1ccc(/C=C2\NC(=S)N(Cc3ccccc3)C2=O)cc1`, the inhibition is 136% [fluorescence artefact?] (active).

As for `CCC(=O)N(Cc1ccccc1)c1ccccn1`, the inhibition is 7.11%.

Turning to `COC(=O)C1=C(C)N=C2SC(C)C(=O)N2C1/C=C/c1ccccc1` (stereo not given), the inhibition was 4.63%.

On to `CC/S(CC1CC1(Cl)Cl)=N\S(=O)(=O)c1ccc(C)cc1` (stereo not given), for which the inhibition was -0.12%.

On to `N#C/C(=C(/O)COc1cccc2ccccc12)c1nc2ccccc2[nH]1`, for which the inhibition was 8.41%.

For `COC(=O)c1sccc1-n1cccc1C(=O)C(=O)N1CCCCC1`, the inhibition is 4.4%.

Turning to `CC(C)OCCCNc1nc2c(c(=O)n(Cc3ccccc3F)c(=O)n2C)n1C`, the inhibition was 8.58%.

For the compound `O=C(O)c1ccccc1NC(=S)NC(NC(=O)c1ccccc1[N+](=O)[O-])C(Cl)(Cl)Cl` (stereo not given), the inhibition was -3.09%.

Take `COc1ccc(CCNC(=S)NC(=O)/C=C/c2ccc(C)cc2)cc1OC`: the inhibition was -2.76%.

Regarding `Cc1cccc(CSc2nnc(NC(=O)CSc3nnc(C)s3)s2)c1`, the inhibition is 2.97%.

`CCOCC(=O)Nc1sc2c(c1C(=O)OCC)CCCC2`: the inhibition is 10.1%.

Turning to `CCOC(=O)N1CCN(c2c(NCCCN3CCCC(C)C3)c(=O)c2=O)CC1` (stereo not given), the inhibition was 1.25%.

Turning to `COc1ccccc1C(c1nnnn1C(C)(C)C)N1CCN(Cc2ccccc2)CC1` (stereo not given), the inhibition is 5.48%.

For `CC(C)OC(=O)CN1C(=O)C(=O)c2ccccc21`, the inhibition was 9.74%.

On to `CC1CCN(C(=O)CN(c2ccc(Oc3ccccc3)cc2)S(C)(=O)=O)CC1`, for which the inhibition is 2.29%.

For `CCCC(=O)n1nc(-c2ccccc2)nc1N`, the inhibition was 0.74%.

As for `CCOC(=O)c1sc(NC(=O)c2ccncc2)nc1C`, the inhibition is 4.33%.

Consider `CCOC(=O)C1=C(CN2CCc3ccccc32)NC(=O)NC1c1ccc(Cl)cc1` (stereo not given), for which the inhibition is 10.3%.

In the case of `Cc1noc(C)c1C(=O)OCC(=O)/C=C1\N(C)c2ccccc2C1(C)C`, the inhibition is 2.24%.

In the case of `CCOC(=O)c1[nH]c2ccc(C)cc2c1N=C(C)N(C)C`, the inhibition is 7.68%.

Take `COCCCNCC(=O)Nc1sc(C)c(C)c1C(=O)OC`: the inhibition is 1.88%.

With `O=C(C1=C(O)C(=O)N(c2ncccn2)C1c1cccs1)c1ccco1` (stereo not given), the inhibition was 46.5% (active).

On to `CN1/C(=c2/s/c(=C3/C(=O)N(c4ccccc4)NC3=Nc3ccccc3)n(C)c2=O)C(C)(C)c2ccccc21`, for which the inhibition was 96.1% [fluorescence artefact?] (active).

For `CCOC(=O)c1cc(C#N)c(N2CCCCC2)nc1-c1ccccc1`, the inhibition was 14.6%.

As for `CCOc1ccc(CN(Cc2ccco2)S(=O)(=O)c2ccc(-n3cnnn3)c(OC)c2)cc1`, the inhibition was 18.6%.

Take `CCOC(=O)N1CC=C2C(C#N)=C(N)C(C#N)(C#N)[C@H](c3cccs3)[C@H]2C1`: the inhibition is 29.8%.

For `COc1ccc(CN(CC(=O)NC2CCCC2)C(=O)CCC(=O)Nc2cc(C)on2)cc1`, the inhibition is -2.37%.

`CCOCc1nnc(NC(=O)CSc2ccc(C)cc2)s1`: the inhibition was 6.99%.

Regarding `Oc1ccc(-c2onc3ccc(Cl)cc23)cc1`, the inhibition was 47.9% (active).

`C=CCNc1cnn(-c2ccc(C)cc2)c(=O)c1Cl`: the inhibition is -1.57%.

Take `COc1cccc(C(=O)c2cc3ccc(O)cc3oc2=O)c1`: the inhibition was 2.17%.

With `COC(=O)c1c(-c2cccs2)csc1NC(=O)CSc1ncnc2sc(C)c(C)c12`, the inhibition is 6.95%.

As to `CN(c1ccccc1)c1ccc(/C=c2\s/c(=C(/C#N)C(=O)C(C)(C)C)n(Cc3ccco3)c2=O)cc1`, the inhibition is 117% [fluorescence artefact?] (active).

Consider `CCN1C(=O)C(CC(=O)Nc2cc(C)ccc2C)SC1=Nc1ccc(S(N)(=O)=O)cc1` (stereo not given), for which the inhibition is 9.41%.

Turning to `CCCCCCn1c(CN2CCCC(C)C2)nc2c1c(=O)n(C)c(=O)n2C` (stereo not given), the inhibition was 7.64%.

Take `CCCCOC(=O)Cn1c(=O)n(CC(=O)OCCCC)c2cc(C)ccc21`: the inhibition was 3.29%.

For the compound `CCOC(=O)CSc1ncc(-c2cccc(Cl)c2)cn1`, the inhibition was 8.5%.

In the case of `Cn1c(SCC(=O)N2CCCc3ccccc32)nc2ccccc2c1=O`, the inhibition is 3.69%.

On to `CN1OC(COC(=O)c2ccc(Cl)cc2)CC1c1ccccc1` (stereo not given), for which the inhibition is 7.44%.

For `CC(=O)Nc1cccc(Oc2cc(C#N)c(C#N)cc2N2CCOCC2)c1`, the inhibition was 5.35%.

Turning to `COC(=O)C1=C(C)NC2=C(C(=O)c3ccccc32)C1c1ccc(-c2ccc(C(=O)O)cc2)o1` (stereo not given), the inhibition is 41.7% (active).

Take `CC(C)C[C@@H](N)c1nnc(SCC(=O)c2ccc(Cl)cc2)o1`: the inhibition was 6.78%.

Turning to `Cc1ccc2nc(Nc3ccccc3O)nc(-c3ccccc3)c2c1`, the inhibition was 9.78%.

For `O=C(NCc1cccnc1)c1cccnc1Sc1ccc(Cl)cc1`, the inhibition was 5.95%.

In the case of `CCc1nnc(NC(=O)c2cccs2)s1`, the inhibition was 7.76%.

Turning to `COC(=O)C1=C(C)NC(=O)NC1/C=C/c1ccccc1` (stereo not given), the inhibition is 7.27%.

Regarding `CCN(CC)C(=O)CSc1nnc(C2CCCCC2)o1`, the inhibition is -0.19%.

On to `CCOC(=O)CSc1nc2c(sc(=S)n2CCc2ccccc2)c(=O)n1Cc1ccco1`, for which the inhibition was 7.11%.
